ChEMBL document CHEMBL2069215, “Synthesis and biological evaluation of novel triazoles and isoxazoles linked 2-phenyl benzothiazole as potential anticancer agents” (Bioorg Med Chem Lett, 2012)
The source made the active and inactive calls. No cut-off for these calls is given here.

Legend:
A549 = test: Cytotoxicity against human A549 cells after 24 hrs by MTT assay; format: functional, cell-based; conditions: A549, 24 h
In short: (§1)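 A549 lung adenocarcinoma, Colo-205 colon and MCF-7 breast carcinoma cells were exposed to compounds at 1 to 64 µM for 24 h. Viability was read by MTT assay, and IC50 values were derived from it.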

COLO 205 [1] = test: Cytotoxicity against human COLO205 cells after 24 hrs by MTT assay; format: functional, cell-based; conditions: COLO 205, 24 h; in short: as §1
MCF7 = test: Cytotoxicity against human MCF7 cells after 24 hrs by MTT assay; format: functional, cell-based; conditions: MCF7, 24 h; in short: as §1
MCF-10A = test: Cytotoxicity against human MCF10A cells after 24 hrs by MTT assay; format: cell-based
COLO 205 [2] = test: Induction of apoptosis in human COLO205 cells assessed as accumulation at G0 phase at 8 uM after 24 hrs by FACS analysis (reference value: 2.28%); format: functional
In short: (§2)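 Colo-205 human colon cancer cells were exposed to 8 or 16 µM for 24 h alongside untreated controls. They were then analysed by flow cytometry (FACS) for cell-cycle distribution as percent of cells in G0, G1, S and G2/M. The G0 population was taken as apoptotic cells.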

COLO 205 [3] = test: Cell cycle arrest in human COLO205 cells assessed as accumulation at S phase at 16 uM after 24 hrs by FACS analysis (reference value: 3.56 +/- 0.40%); format: functional; in short: as §2
COLO 205 [4] = test: Cell cycle arrest in human COLO205 cells assessed as accumulation at S phase at 8 uM after 24 hrs by FACS analysis (reference value: 3.56 +/- 0.40%); format: functional; in short: as §2
COLO 205 [5] = test: Cell cycle arrest in human COLO205 cells assessed as accumulation at G2/M phase at 8 uM after 24 hrs by FACS analysis (reference value: 23.09 +/- 1.01%); format: functional; in short: as §2
COLO 205 [6] = test: Cell cycle arrest in human COLO205 cells assessed as accumulation at G1 phase at 8 uM after 24 hrs by FACS analysis (reference value: 71.02 +/- 1.00%); format: functional; in short: as §2
COLO 205 [7] = test: Cell cycle arrest in human COLO205 cells assessed as accumulation at G1 phase at 16 uM after 24 hrs by FACS analysis (reference value: 71.02 +/- 1.00%); format: functional; in short: as §2
COLO 205 [8] = test: Cell cycle arrest in human COLO205 cells assessed as accumulation at G2/M phase at 16 uM after 24 hrs by FACS analysis (reference value: 23.09 +/- 1.01%); format: functional; in short: as §2
COLO 205 [9] = test: Induction of apoptosis in human COLO205 cells assessed as accumulation at G0 phase at 16 uM after 24 hrs by FACS analysis (reference value: 2.28%); format: functional; in short: as §2
COLO 205 [10] = test: Induction of apoptosis in human COLO205 cells assessed as degradation of procaspase 9 at 8 uM after 24 hrs by Western blot analysis; format: functional, cell-based
In short: (§3)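 Colo-205 cells were treated at 8 or 16 µM for 24 h and lysed. Western blots of the lysates were probed with antibodies to procaspase-8, procaspase-9, active caspase-3 and cleaved (active) PARP.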

COLO 205 [11] = test: Induction of apoptosis in human COLO205 cells assessed as increase in PARP expression at 8 uM after 24 hrs by Western blot analysis; format: functional, cell-based; in short: as §3
COLO 205 [12] = test: Induction of apoptosis in human COLO205 cells assessed as degradation of procaspase 8 at 8 uM after 24 hrs by Western blot analysis; format: functional, cell-based; in short: as §3
COLO 205 [13] = test: Induction of apoptosis in human COLO205 cells assessed as increase in caspase 3 expression at 8 uM after 24 hrs by Western blot analysis; format: functional, cell-based; in short: as §3

| SMILES | IC50 (A549) [µM] | IC50 (COLO 205 [1]) [µM] | IC50 (MCF7) [µM] | IC50 (MCF-10A) [µM] | Activity (COLO 205 [2]) [%] | Activity (COLO 205 [3]) [%] | Activity (COLO 205 [4]) [%] | Activity (COLO 205 [5]) [%] | Activity (COLO 205 [6]) [%] | Activity (COLO 205 [7]) [%] | Activity (COLO 205 [8]) [%] | Activity (COLO 205 [9]) [%] | Activity (COLO 205 [10]) | Activity (COLO 205 [11]) | Activity (COLO 205 [12]) | Activity (COLO 205 [13]) |
| --- | --- | --- | --- | --- | --- | --- | --- | --- | --- | --- | --- | --- | --- | --- | --- | --- |
| Cc1ccc(-c2cc(COc3ccccc3-c3nc4ccccc4s3)on2)cc1 | 16.4 | 14.2 | 27.5 | 26.4 | – | – | – | – | – | – | – | – | – | – | – | – |
| c1ccc(-n2cc(COc3ccccc3-c3nc4ccccc4s3)nn2)cc1 | 16.4 | 16.6 | 26.2 | 36.4 | – | – | – | – | – | – | – | – | – | – | – | – |
| Fc1ccccc1-c1cc(COc2ccccc2-c2nc3ccccc3s2)on1 | 22.5 | 18.3 | 23.9 | 42.5 | – | – | – | – | – | – | – | – | – | – | – | – |
| COc1ccc(-c2nc3cc(F)ccc3s2)cc1OC | 15.9 | 13.9 | 20.2 | 25.2 | 4.15 | 4.31 | 3.21 | 22.5 | 70.04 | 52.82 | 15.6 | 27.17 | – | – | – | – |
| COc1cc(-c2cc(COc3ccccc3-c3nc4ccccc4s3)on2)cc(OC)c1OC | 22.9 | 17.5 | 25.6 | 42.9 | – | – | – | – | – | – | – | – | – | – | – | – |
| FC(F)(F)C(F)(F)C(F)(F)C(F)(F)C(F)(F)C(F)(F)C(F)(F)C(F)(F)CCn1cc(COc2ccccc2-c2nc3ccccc3s2)nn1 | 13.1 | 12.2 | 19.2 | 33.1 | 3.3 | 3.79 | 4.43 | 20.22 | 72 | 46.57 | 15.18 | 34.45 | – | – | – | – |
| FC(F)(F)C(F)(F)C(F)(F)C(F)(F)C(F)(F)C(F)(F)CCn1cc(COc2ccccc2-c2nc3ccccc3s2)nn1 | 15.1 | 14.2 | 19.8 | 35.1 | 2.72 | 4.42 | 3.09 | 20.53 | 73.66 | 61.36 | 22.3 | 11.91 | – | – | – | – |
| Clc1ccc(-c2cc(COc3ccccc3-c3nc4ccccc4s3)on2)cc1 | 18.8 | 16.4 | 23.8 | 38.8 | – | – | – | – | – | – | – | – | – | – | – | – |
| FC(F)(F)Oc1ccc(-c2cc(COc3ccccc3-c3nc4ccccc4s3)on2)cc1 | 23.9 | 19.9 | 26.6 | 43.9 | – | – | – | – | – | – | – | – | – | – | – | – |
| Fc1ccc(-n2cc(COc3ccccc3-c3nc4ccccc4s3)nn2)cc1 | 23.3 | 18.9 | 26.2 | 33.3 | – | – | – | – | – | – | – | – | – | – | – | – |
| Fc1ccc(-n2cc(COc3ccccc3-c3nc4ccccc4s3)nn2)cc1Cl | 16.3 | 14.4 | 27.3 | 26.3 | – | – | – | – | – | – | – | – | – | – | – | – |
| Brc1ccc(-c2cc(COc3ccccc3-c3nc4ccccc4s3)on2)cc1 | 19.2 | 16.4 | 20 | 29.2 | – | – | – | – | – | – | – | – | – | – | – | – |
| FC(F)(F)c1cccc(-n2cc(COc3ccccc3-c3nc4ccccc4s3)nn2)c1 | 11.1 | 10.8 | 18.9 | 31.1 | 4.02 | 2.68 | 3.37 | 21.68 | 70.91 | 45.77 | 10.67 | 40.7 | Active | Active | Active | Active |
| COc1ccc(-c2cc(COc3ccccc3-c3nc4ccccc4s3)on2)cc1 | 24.1 | 20.7 | 22.1 | 34.1 | – | – | – | – | – | – | – | – | – | – | – | – |
